Hits are enriched below; roughly 3.1% of the tested compounds scored in any of these assays.
GPR7 antag: GPR7 receptor antagonists, primary screen, cell-based, fluorescence, single concentration | Neuropeptides B/W receptor type 1 (Homo sapiens), P48145 | GPR7-expressing cells, fluorescence antagonist assay | inhibition, % at 4.4 µM | 290,000 compounds, 1.1% hits; in the data active = inhibition above about 16%, passing the limit was not always enough;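 also: cells stimulated with the agonist NPW; 0% = agonist with vehicle and 100% = vehicle without agonist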
Target sequence (P48145 whole entry, looked up): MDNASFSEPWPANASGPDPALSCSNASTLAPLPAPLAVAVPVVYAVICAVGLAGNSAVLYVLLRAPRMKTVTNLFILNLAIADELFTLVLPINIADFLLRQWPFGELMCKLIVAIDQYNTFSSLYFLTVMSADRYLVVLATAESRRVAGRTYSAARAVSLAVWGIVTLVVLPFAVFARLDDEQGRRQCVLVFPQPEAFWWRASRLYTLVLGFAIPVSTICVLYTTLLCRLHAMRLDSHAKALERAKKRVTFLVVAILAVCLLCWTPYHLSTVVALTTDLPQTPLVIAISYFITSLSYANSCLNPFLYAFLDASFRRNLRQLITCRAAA
GalR3 antag: GalR3 antagonists in HEK293 cells, primary screen, cell-based, fluorescence readout | Galanin receptor type 3 (Homo sapiens), O60755 | HEK293 GalR3-CNG cAMP membrane potential fluorescence; galR3 body fused to GalR1 C-terminus | inhibition, % at 3 µM | 360,000 compounds, 0.44% hits | AID 651719, 2012;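 active = inhibition above the screen-wide average plus 3 SD, cut at about 13% in these data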;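 also: forskolin and galanin both at EC90 stimulate the cells; cAMP rise reported by CNG channel membrane potential dye signal; 0% = forskolin plus galanin with DMSO and 100% = forskolin alone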
Target sequence (O60755 1-299 limits assumed): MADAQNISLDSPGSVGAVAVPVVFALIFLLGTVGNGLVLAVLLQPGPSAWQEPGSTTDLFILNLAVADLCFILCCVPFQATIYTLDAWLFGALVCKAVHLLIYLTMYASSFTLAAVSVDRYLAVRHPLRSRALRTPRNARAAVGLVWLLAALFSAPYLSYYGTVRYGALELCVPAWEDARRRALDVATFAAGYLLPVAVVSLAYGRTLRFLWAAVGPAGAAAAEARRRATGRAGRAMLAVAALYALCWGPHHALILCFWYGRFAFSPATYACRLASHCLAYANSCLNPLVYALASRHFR
OX1R antag-1: OX1R (HCRTR1) antagonists, primary screen, fluorescence, CHO/OX1R cells, Fluo-8 calcium, orexin A; Fluo-8 calcium fluorescence; inhibition, % at 5 µM; 330,000 compounds, 0.43% hits;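 active = inhibition above its plate's threshold, mean inhibition of all tested compounds on the plate plus 3 SD, cut at about 37% in these data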;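 also: 0% = orexin A challenge wells and 100% = SB-334867-A antagonist wells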
OX1R antag-2: antagonists of human orexin 1 receptor (OX1R); OX1R-expressing cells, FRET antagonist read-out; inhibition, % at 6.6 µM; AID 485270, 2010; 330,000 compounds, 1.8% hits; in the data active = inhibition mostly above about 38%, no sharp cut-off; inactive = mostly below about 40%;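 also: 0% = agonist challenge alone and 100% = reference antagonist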
CHO parental Ca: ATP-evoked calcium signal inhibitors, parental CHO, primary screen, counter-screen for OX1R antagonist project, cell-based, fluorescence, Fluo-8 calcium dye; inhibition, % at 5.6 µM; AID 463079, 2010; parental CHO-K1, ATP-induced calcium, Fluo-8 fluorescence; 330,000 compounds, 0.63% hits;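 active = inhibition above that plate's mean sample inhibition plus 3 SD, cut at about 26% in these data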;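 also: 0% = ATP-challenged DMSO wells and 100% = DMSO wells without ATP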
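Measured by: calcium-sensitive Fluo-8 fluorescence / Test system: CHO parental line / Controls: ATP-challenged DMSO wells low, unchallenged DMSO wells high / Measure: % inhibition / Compound: single nominal dose of 5.6 µM per compound / Replicates: single well per compound, no replicates / Reagent: ATP as calcium-mobilizing challenge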
GPR7 antag conf: GPR7 receptor antagonists, confirmation, cell-based, fluorescence, single concentration | shares compounds with GPR7 antag | AID 1952, 2009 | 2,400 compounds, 52% hits | GPR7-expressing cells, calcium fluorescence antagonist mode | inhibition, % at 4.4 µM; in the data active = inhibition above about 24%;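 also: stimulated with the GPR7 agonist NPW; 0% = agonist plus vehicle and 100% = vehicle alone without agonist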
MCHR1 antagonist: MCHR1 antagonists in cells, counter-screen for GPR7 antagonist project, cell-based, fluorescence, human; shares compounds with GPR7 antag; MCHR1-expressing cells, fluorescence antagonist assay; inhibition, % at 4.4 µM; 2,400 compounds, 62% hits; in the data active = inhibition above about 22%;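 also: 0% = vehicle with agonist and 100% = vehicle without agonist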
The depositor's hits bear a star; x = no result shown.

SMILES | GPR7 antag | GalR3 antag | OX1R antag-1 | OX1R antag-2 | CHO parental Ca | GPR7 antag conf | MCHR1 antagonist
O=c1[nH]c(CSc2nnc(-c3cccnc3)n2C2CCCCC2)nc2ccccc12 | -8 | -1 | -6 | 6 | -3 | x | x
CC(NCCC1(Cc2ccccc2Cl)CCOC(C)(C)C1)c1cccs1 (centres undefined) | 28* | -8 | -41 | 5 | -29 | 31* | 20
O=C(NC(NC(=S)Nc1ccccc1)C(Cl)(Cl)Cl)c1cccc(Cl)c1 (centres undefined) | 34* | -6 | 37 | 39 | -1 | 47* | 54*
O=C1CCCN2N=C(SCC(=O)N3N=C(c4ccc(Br)cc4)CC3c3ccc(F)cc3)SC2=N1 (centres undefined) | 22* | -7 | -36 | 16 | -25 | -11 | -2
CC(=O)c1ccc(NC(=O)c2ccc3nc(-c4ccco4)c(-c4ccco4)nc3c2)cc1 | -1 | x | -29 | 36 | -2 | x | x
O=P(OC1CCCCC1)(OC1CCCCC1)C(Nc1ccccc1)c1cccnc1 (centres undefined) | 32* | -3 | -12 | 19 | -19 | 31* | 39*
Cc1ccccc1NC(=O)Cn1nnc(S(=O)(=O)c2ccc(C(C)(C)C)cc2)c1N | 28* | 2 | 13 | 5 | 10 | 34* | 10
CCOCCCN(C(=O)c1snc(C(N)=O)c1N)C(C(=O)NC(C)(C)C)c1ccc(Cl)cc1 (centres undefined) | -18 | -3 | -43 | 2 | -32 | x | x
O=C(Nc1ccc2c(c1)OCO2)c1cc2n(n1)C(C(F)(F)F)CC(c1ccccc1)N2 (centres undefined) | -14 | -6 | -7 | 12 | 20 | x | x
COc1cc2c(cc1OC)CN(C(=O)CN1CCN(S(=O)(=O)c3ccccc3Br)CC1)CC2 | 2 | 0 | -31 | -1 | -25 | x | x
CC(=O)c1ccc(N2CCN(C(=O)c3ccc4c(=O)[nH]c5c(C(=O)NC6CCCC6)sc(=S)n5c4c3)CC2)cc1 | x | -2 | x | x | x | x | x
COc1ccc(NS(=O)(=O)c2ccc(-n3nnc4ccccc43)c([N+](=O)[O-])c2)cc1 | 7 | -4 | -3 | 12 | -6 | x | x
Cc1cc(C)cc(NC(=O)c2ccc(CSc3nnc(C)s3)cc2)c1 | 10 | -3 | -1 | 8 | -3 | x | x
CCN(CC)S(=O)(=O)c1ccc(C(=O)NCC(=O)NC2CC2)cc1 | x | -5 | 13 | 15 | 11 | x | x
COc1ccc([C@H]2C[C@@H](O)[C@H](n3cc(-c4ccc(F)cc4)nn3)CN2C(=O)C2CCCCC2)cc1 | x | -5 | x | x | x | x | x
COc1cc(OC)cc(C(=O)NNC(=O)CN2C(=O)NC(C)(c3ccc(C)cc3)C2=O)c1 (centres undefined) | x | -1 | -5 | 8 | -4 | x | x
COc1ccc(Nc2ccc(Nc3ccc(OC)cc3)nn2)cc1 | 92* | -6 | 12 | 15 | -11 | 85* | 89*
O=C(CCc1c[nH]c2ccccc12)N1CCN(S(=O)(=O)c2ccccc2)CC1 | x | 1 | -24 | 5 | -12 | x | x
Cc1ccc2sc(N(CCCN(C)C)C(=O)CCS(=O)(=O)c3ccccc3)nc2c1C | 48* | -12 | -10 | 2 | -7 | 43* | 51*
CCN(c1ccccc1)S(=O)(=O)c1ccc(NC(=O)c2nc(S(C)(=O)=O)ncc2Cl)cc1 | 98* | x | 62* | 20 | 46* | 97* | 102*
CCC1(C)Cc2c(sc3nc(SC)nc(NCCN(C)C)c23)CO1 (centres undefined) | 26* | -3 | 4 | 8 | -10 | 9 | 14
CC(C)CNS(=O)(=O)c1ccc(CCC(=O)N2CCN(c3ccc(F)cc3)CC2)cc1 | 30* | -5 | -9 | 31 | -14 | 7 | 42*
Cc1nn(-c2ccccc2)c(Cl)c1CN(C(=O)CCl)c1ccc(Cl)cc1 | 95* | -10 | 16 | 1 | 32 | 99* | 100*
O=C(Cc1ccccc1F)Nc1ccc(S(=O)(=O)N2CCCC2)cc1 | x | -3 | 5 | 8 | -2 | x | x
O=C(Cn1cncn1)NCc1cc(F)ccc1F | -9 | -1 | -9 | 8 | 8 | x | x
SMILES | GPR7 antag | GalR3 antag | OX1R antag-1 | OX1R antag-2 | CHO parental Ca | GPR7 antag conf | MCHR1 antagonist
Oc1cccc(N2CCN(c3cccc(O)c3)CC2)c1 | x | -10 | x | x | x | x | x
COc1ccc(C(=O)Nc2cccc3ccccc23)cc1 | 10 | -12 | -10 | 22 | -11 | x | x
O=S(=O)(NCc1cn2ccsc2n1)c1cccs1 | 27* | 1 | -4 | 13 | -9 | -13 | -4
CCCC1(c2ccccc2)NC(=O)N(CC(=O)c2[nH]c(C)c(C(=O)OCC)c2C)C1=O (centres undefined) | 22* | -6 | 5 | -15 | -13 | 27* | 45*
CS(=O)(=O)c1sc(C#N)c2c1C(=O)CC(c1ccccc1)C2 (centres undefined) | 75* | -1 | 92* | 46* | 53* | 97* | 94*
COc1ccc(CCn2c(=N)c(C(=O)NCCN3CCOCC3)cc3c(=O)n4cccc(C)c4nc32)cc1OC | -16 | -2 | -4 | 42 | 7 | x | x
Cc1cc(C)cc(NCc2cc3c(cc2[N+](=O)[O-])OCO3)c1 | -4 | -6 | 3 | 21 | -16 | x | x
CS(=O)(=O)N(CC(=O)N1CCN(Cc2ccccc2)CC1)c1cccc([N+](=O)[O-])c1 | -18 | -3 | -14 | 2 | -6 | x | x
CC(=O)c1sc(Nc2cccc3ccccc23)nc1C | x | -6 | -28 | 14 | -10 | x | x
COc1ccc(Br)c(C(=O)NC2CCCC2)c1 | 22* | 2 | 3 | 20 | -9 | -9 | 2
CCCOC(=O)c1ccc(Oc2cn[nH]c2-c2ccc(O)cc2O)cc1 | 7 | 3 | 8 | 13 | 13 | x | x
CCN(CC)S(=O)(=O)c1cc(C(=O)OC)ccc1Cl | 37* | -5 | -6 | 11 | -10 | -1 | -4
C[C@H](NC(=O)c1ccco1)C(=O)N1CCN(c2ccc(C(F)(F)F)cn2)CC1 | x | -4 | -8 | 8 | -12 | x | x
CC(C)n1c(NCc2nc3ccccc3n2C)nc2ccccc21 | -13 | -5 | -25 | 20 | -22 | x | x
CCc1nc2ccc(C(=O)NCCCn3ccnc3)cn2c1N(C)CCCc1ccccc1 | x | -5 | x | x | x | x | x
COCc1cc(N2CCNC[C@@H]2C)ccc1N1CCN(Cc2ccccc2)[C@H](C)C1 | x | -8 | x | x | x | x | x
COc1cc(C(=S)N2CCOCC2)ccc1OC(=O)c1ccc(Br)cc1 | 42* | -2 | x | x | x | 66* | 81*
O=C(C/C=N\OCc1ccc([N+](=O)[O-])cc1)Nc1ccc(Cl)cc1 | 25* | 1 | -16 | 31 | -1 | 31* | 40*
O=C(Nc1cccc(Cl)c1)c1ccc(NC2=NC3CS(=O)(=O)CC3S2)cc1 (centres undefined) | 0 | x | -8 | 0 | -5 | x | x
